The format of data set [1] is in vivo, human. Put shortly: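 10 healthy male Korean volunteers, fasted from the night before until 1 PM, took 9 g extract orally with 100 mL water at 8 AM. Heparinised blood was drawn predose and at 4–14 h hourly, 24 and 36 h, and plasma was stored at -70℃. LC-MS/MS used a digoxin internal standard, an ODS column with methanol:water gradient, and 2–100 ng/mL plasma standards. Non-compartmental analysis used trapezoidal AUC, reported as mean±SD.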

The conditions of data set [2]: oral ginseng powder, healthy men, some individual variation; cited from earlier work.

Consider two compounds from publication PMC3825860 (Journal of Ginseng Research, 2013).

With `CC(C)=CCC[C@](C)(O[C@@H]1O[C@H](CO)[C@@H](O)[C@H](O)[C@H]1O)[C@H]1CC[C@]2(C)[C@@H]1[C@H](O)C[C@@H]1[C@@]3(C)CC[C@H](O)C(C)(C)[C@@H]3CC[C@]12C` [Compound K, 20-O-β-Ɗ-glucopyranosyl-20(S)-protopanaxadiol], in data set [1] (single oral 9 g Korean Red Ginseng extract, detected in 8 subjects), the “plasma concentration at 36 h after taking the extract” value was 0.90 ± 0.74 ng/mL. The “time of detection after oral administration” value in data set [2] is given as 8 h.

As for `CC(C)=CCC[C@](C)(O[C@@H]1O[C@H](CO[C@@H]2O[C@H](CO)[C@@H](O)[C@H](O)[C@H]2O)[C@@H](O)[C@H](O)[C@H]1O)[C@H]1CC[C@]2(C)[C@@H]1[C@H](O)C[C@@H]1[C@@]3(C)CC[C@H](O[C@@H]4O[C@H](CO)[C@@H](O)[C@H](O)[C@H]4O[C@@H]4O[C@H](CO)[C@@H](O)[C@H](O)[C@H]4O)C(C)(C)[C@@H]3CC[C@]12C` [Ginsenoside Rb1, ginsenoside Rb1], in data set [1] (male, human, plasma, po), the total exposure AUC(0-inf) is 308 ± 146 ng·h/mL, the AUC(0-t) amounted to 102 ± 51 ng·h/mL and the half-life was 58.5 ± 14.3 h.
